The text below walks through data of ChEMBL document CHEMBL3124890, “SAR studies on trisubstituted benzimidazoles as inhibitors of Mtb FtsZ for the development of novel antitubercular agents” (J Med Chem, 2013).

The structures appear in SMILES notation. Converted amounts (≈) assume the structure as drawn.

Test [1] concerns Mycobacterium tuberculosis. As to the kind of experiment: […]. It counts as functional, NHN382. The method, boiled down: (§1)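 Strains were grown at 37 °C in 7H9 Middlebrook broth with 10% OADC, 0.05% Tween and 0.2% glycerol. Compounds were dissolved in DMSO and serially diluted 2-fold, then bacteria were added. Plates were incubated 6 days at 37 °C, then 24 h more with Alamar Blue. MIC was the lowest concentration (μg/mL) that prevented the colour change. Run in triplicate.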

Test [2] has as its system Mycobacterium tuberculosis. Put plainly: […]. Type of test: functional, TN587. In outline: as §1

The term MIC denotes the lowest concentration found to suppress growth. Read a high MIC as a less susceptible organism. Consider `CCCCOC(=O)Nc1cc2nc(C3CCCCC3)[nH]c2cc1N(CC)CC`, for which the MIC in test [1] and in test [2] was 1.25 µg/mL (≈ 3.23 µM) in each case.

For the molecule `CCc1ccc(C(=O)Nc2cc3nc(C4CCCCC4)[nH]c3cc2N(C)C)cc1`, the MIC in test [1] and in test [2] was 0.16 µg/mL (≈ 0.41 µM) each time.

For `CCCCOC(=O)Nc1cc2nc(C3CCCCC3)[nH]c2cc1N(C)C`, the minimal inhibitory concentration (MIC) was 0.06 µg/mL (≈ 0.167 µM) in test [1] and 0.13 µg/mL (≈ 0.363 µM) in test [2].

As for `NNC(=O)c1ccncc1` [ISONIAZID], the MIC in test [1] and in test [2] was 0.25 µg/mL (≈ 1.82 µM) throughout.
